Measured values: ChEMBL document CHEMBL4402584, “Lead Optimization of Phthalazinone Phosphodiesterase Inhibitors as Novel Antitrypanosomal Compounds” (J Med Chem, 2020)

Key:
[1] = molecular target: 3',5'-cyclic-AMP phosphodiesterase 4D (Homo sapiens, UniProt Q08499); experiment: Inhibition of human PDE4D2 expressed in Escherichia coli BL21 (DE3) using cAMP as substrate by PDELight HTS cAMP phosphodiesterase Kit based
Procedure, shortened: (§1)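 Recombinant catalytic domains, His-tag purified, then ion exchange and size exclusion, were tested with the PDELight HTS cAMP kit in stimulation buffer (50 mM Hepes, 100 mM NaCl, 10 mM MgCl2, 0.5 mM EDTA, 0.05 mg/ml BSA, pH 7.5). Dose-response curves gave Ki, expressed as pKi = −log10(Ki ÷ 1000000).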

[2] = Metabolic stability in mouse microsomes assessed as compound remaining at 5 uM incubated for 30 mins by UPLC-MS/MS analysis; assay type: ADME, Microsome; settings: for remaining at 0.5 h, 5 µM: read-out: Stability; for Stability: 0.5 h, 5 µM
Procedure, shortened: (§2)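 Compound at 5 µM incubated with 0.5 mg/mL male liver microsomes in potassium phosphate buffer, started with 1 mM NADPH (CYP phase I). Aliquots quenched in cold acetonitrile containing tolbutamide, centrifuged at 4 °C, supernatant analysed by LC-MS. Results given as % parent remaining relative to time 0; mean of at least two experiments; diclofenac as control.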

[3] = Metabolic stability in human microsomes assessed as compound remaining at 5 uM incubated for 30 mins by UPLC-MS/MS analysis; assay type: ADME, Microsome; settings: for Stability: 0.5 h, 5 µM; procedure, shortened: as §2
[4] = molecular target: T1, Class 1 phosphodiesterase PDEB1 (Trypanosoma brucei, UniProt Q8WQX9); experiment: Inhibition of Trypanosoma brucei PDEB1 (565 to 918 residues) expressed in Escherichia coli BL21 (DE3) using cAMP as substrate by PDELight HTS cAMP phosphodiesterase Kit based; procedure, shortened: as §1
T1 sequence (Q8WQX9 whole entry): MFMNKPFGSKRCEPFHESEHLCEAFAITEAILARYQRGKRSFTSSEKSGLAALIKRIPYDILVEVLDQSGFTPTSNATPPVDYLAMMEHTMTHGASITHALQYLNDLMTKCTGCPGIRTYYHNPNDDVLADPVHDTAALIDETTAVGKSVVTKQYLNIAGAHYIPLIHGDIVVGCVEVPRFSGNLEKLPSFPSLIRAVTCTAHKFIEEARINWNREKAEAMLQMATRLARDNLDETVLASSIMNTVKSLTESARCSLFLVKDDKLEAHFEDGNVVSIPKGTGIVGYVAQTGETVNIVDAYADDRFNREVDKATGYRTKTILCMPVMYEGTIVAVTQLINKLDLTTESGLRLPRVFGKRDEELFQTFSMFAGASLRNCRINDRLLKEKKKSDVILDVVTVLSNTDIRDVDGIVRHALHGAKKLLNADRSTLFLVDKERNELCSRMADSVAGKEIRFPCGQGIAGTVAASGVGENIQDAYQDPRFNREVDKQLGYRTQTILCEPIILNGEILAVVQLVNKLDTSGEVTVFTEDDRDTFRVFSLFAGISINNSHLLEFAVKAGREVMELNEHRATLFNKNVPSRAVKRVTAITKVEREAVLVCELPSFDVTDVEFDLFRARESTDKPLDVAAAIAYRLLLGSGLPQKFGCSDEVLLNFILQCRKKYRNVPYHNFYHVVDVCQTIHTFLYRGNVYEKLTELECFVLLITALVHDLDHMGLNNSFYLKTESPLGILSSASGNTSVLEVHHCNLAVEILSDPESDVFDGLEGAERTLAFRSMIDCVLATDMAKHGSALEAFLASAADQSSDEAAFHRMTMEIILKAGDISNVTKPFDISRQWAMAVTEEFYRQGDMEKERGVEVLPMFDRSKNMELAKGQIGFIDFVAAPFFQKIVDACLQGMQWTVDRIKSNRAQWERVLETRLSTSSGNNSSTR

[5] = tested on: Trypanosoma brucei; experiment: Antitrypanosomal activity against Trypanosoma brucei Squib 427 assessed as reduction in parasite growth incubated for 72 hrs by resazurin dye based fluorimetric analysis; assay type: functional, organism-based; settings: Squib 427, 72 h
[6] = Cytotoxicity against human MRC5 SV2 cells assessed as reduction in cell viability incubated for 72 hrs by resazurin dye based fluorimetric assay; settings: MRC-5 SV2, 72 h
Procedure, shortened: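 MRC-5 SV2 fibroblasts grown in Earl's MEM with 5% FBSi, L-glutamine and bicarbonate; 1×10^4 cells/well treated 72 h at 37 °C, 5% CO2; resazurin viability read fluorimetrically (ex 550, em 590 nm). Five 4-fold dilutions from a 64 µM top concentration; IC50 derived from % viability reduction vs untreated wells; tamoxifen as reference.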

3',5'-cyclic-AMP phosphodiesterase 4D, sequence (Q08499 whole entry, the tested form may be a part): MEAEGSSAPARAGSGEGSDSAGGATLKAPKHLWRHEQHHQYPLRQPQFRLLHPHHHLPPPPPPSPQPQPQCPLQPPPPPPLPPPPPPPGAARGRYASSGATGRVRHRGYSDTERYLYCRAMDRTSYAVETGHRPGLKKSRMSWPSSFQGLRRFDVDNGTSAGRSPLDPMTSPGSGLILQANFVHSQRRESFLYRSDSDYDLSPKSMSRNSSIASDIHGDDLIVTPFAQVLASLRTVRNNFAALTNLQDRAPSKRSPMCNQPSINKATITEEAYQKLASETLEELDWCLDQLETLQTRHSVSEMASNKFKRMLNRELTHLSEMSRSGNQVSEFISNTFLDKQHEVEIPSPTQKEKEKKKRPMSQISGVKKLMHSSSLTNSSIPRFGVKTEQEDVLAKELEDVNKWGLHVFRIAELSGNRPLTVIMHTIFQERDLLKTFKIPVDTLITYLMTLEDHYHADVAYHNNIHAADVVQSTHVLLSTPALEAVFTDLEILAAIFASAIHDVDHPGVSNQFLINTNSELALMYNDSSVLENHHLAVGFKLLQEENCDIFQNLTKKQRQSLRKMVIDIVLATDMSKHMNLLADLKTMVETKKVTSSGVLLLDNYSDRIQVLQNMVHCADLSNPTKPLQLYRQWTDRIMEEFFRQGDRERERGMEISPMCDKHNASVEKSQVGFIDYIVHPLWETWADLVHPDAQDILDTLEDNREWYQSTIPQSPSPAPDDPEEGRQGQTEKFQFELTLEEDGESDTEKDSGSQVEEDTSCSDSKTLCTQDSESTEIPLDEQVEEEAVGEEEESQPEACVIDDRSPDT

Compound | Ki [1] [nM] | remaining at 0.5 h, 5 µM [2] [%] | remaining at 0.5 h, 5 µM ([3]; read-out: Stability) [%] | Ki [4] [nM] | IC50 [5] [nM] | IC50 [6] [nM] | Stability [2] | Stability [3]
COc1ccc(C2=NN(C3CCN(C(=O)CN4C(=O)CCC4=O)CC3)C(=O)[C@@H]3CC=CC[C@H]23)cc1OC | 0.0617 | 43 | 89 | 20.9 | 1860 | 64600 | – | –
COc1ccc(C2=NN(C3CN(C(=O)CN4C(=O)CC5(CCCCC5)CC4=O)C3)C(=O)[C@@H]3CC=CC[C@H]23)cc1OC | 0.851 | – | – | 91.2 | 1150 | 64600 | Stable | Stable
Nc1nc(N2CCC(N3N=C(c4ccc(F)c(F)c4)[C@H]4CC=CC[C@H]4C3=O)CC2)c2ccsc2n1 (relative stereo) | – | – | – | > 8320 | 1910 | 64600 | Stable | Stable
COc1ccc(C2=NN(C3CCN(C(=O)CN4C(=O)CC(C)(C)CC4=O)CC3)C(=O)[C@@H]3CCCC[C@H]23)cc1OC | 0.162 | – | – | 85.1 | 1950 | 56200 | Stable | Stable
CC1(C)CC(=O)N(CC(=O)N2CCC(N3N=C(c4ccc(OC(F)F)c(OC(F)F)c4)[C@H]4CCCC[C@H]4C3=O)CC2)C(=O)C1 | – | – | – | > 1580 | 6460 | 64600 | Stable | Stable
COc1ccc(C2=NN(C3CCN(C(=O)CN4C(=O)CC(C)(C)CC4=O)CC3)C(=O)[C@@H]3CC=CC[C@H]23)cc1OC | 0.123 | 6.7 | – | 43.7 | 447 | 44700 | – | Stable
COc1ccc(C2=NN(C3CCN(c4nc(N)c5sccc5n4)CC3)C(=O)[C@@H]3CC=CC[C@H]23)cc1OC | 0.676 | – | – | 339 | 1780 | 64600 | Stable | Stable
COc1ccc(C2=NN(C3CCN(C(=O)CN4C(=O)CC5(CCCCC5)CC4=O)CC3)C(=O)[C@@H]3CC=CC[C@H]23)cc1OC | 0.155 | – | – | 30.9 | 479 | 31600 | Stable | Stable
O=C(CN1C(=O)CC2(CCCCC2)CC1=O)N1CCC(N2N=C(c3ccc(F)c(F)c3)[C@H]3CCCC[C@H]3C2=O)CC1 | – | – | – | > 6920 | 7590 | 64600 | Stable | Stable
O=C(CN1C(=O)CC2(CCCCC2)CC1=O)N1CCC(N2N=C(c3ccc(F)c(F)c3)[C@H]3CC=CC[C@H]3C2=O)CC1 (relative stereo) | – | – | – | > 4570 | 33100 | 64600 | Stable | Stable
Nc1nc(N2CCC(N3N=C(c4ccc(F)cc4)[C@H]4CC=CC[C@H]4C3=O)CC2)c2ccsc2n1 (relative stereo) | – | – | – | > 9330 | 2090 | 64600 | Stable | Stable
